Measured values collected from several papers.
Protocols differ between the studies behind these lines.
Read-out: parasite growth
Notes: promastigote

With `COc1ccc(S(=O)(=O)c2ccc(OC)c(OC)c2OC)cc1` the IC50 was 32 µM (Leishmania braziliensis; MTT; 24 h).
The IC50 of `CC(C)(C)CC(C)(C)Nc1c(-c2ccccc2)nc2ncccn12` is reported as 50.3 µM (Leishmania amazonensis; MTT; 72 h).
`COc1cc(O)c(CC=C(C)C)c(O)c1C(=O)/C=C/c1ccc(O)cc1` has an IC50 of 47.2 µM (Leishmania amazonensis; MTT; 72 h).
`C[C@@H]1[C@H](O)[C@@H](C)/C=C/C=C/C=C/C=C/C=C/C=C/C=C/[C@H](O[C@@H]2O[C@H](C)[C@@H](O)[C@H](N)[C@@H]2O)C[C@@H]2O[C@](O)(C[C@@H](O)C[C@@H](O)[C@H](O)CC[C@@H](O)C[C@@H](O)CC(=O)O[C@H]1C)C[C@H](O)[C@H]2C(=O)O` has an IC50 of 0.06 µg/mL (Leishmania amazonensis; 72 h).
`COc1ccc(Sc2ccccc2)c(OC)c1OC` gave an IC50 of 14 µM (Leishmania braziliensis; MTT).
For `C=C1CC[C@@H]2[C@](C)(CCC[C@]2(C)C(=O)O)[C@H]1CC/C(C)=C/C(=O)O`, the IC50 was 28 µg/mL (Leishmania amazonensis; 72 h).
The IC50 of `COc1ccc(Sc2ccc(OC)c(OC)c2OC)cc1` is reported as 28 µM (Leishmania braziliensis; MTT; 24 h).
The IC50 of `C=C1C[C@@]23CC[C@H]4[C@@](C)(CCC[C@@]4(C)C(=O)O)[C@@H]2CC[C@@H]1C3` is reported as 28 µg/mL (Leishmania amazonensis; 72 h).
`CCCCCCCCc1nc2ncccn2c1NC(C)(C)CC(C)(C)C` gave an IC50 of 40.6 µM (Leishmania amazonensis; MTT; 72 h).
With `Oc1ccc(/C=C/c2cc(O)cc(O)c2)cc1` the IC50 was 97.9 µM (Leishmania amazonensis; MTT; 72 h).
The IC50 of `COc1ccc([S+]([O-])c2ccc(OC)c(OC)c2OC)cc1` (stereo not drawn) is reported as 15.2 µM (Leishmania braziliensis; MTT; 24 h).
`CC(C)(C)CC(C)(C)Nc1c(-c2cccnc2)nc2ncccn12` has an IC50 of greater than 100 µM (Leishmania amazonensis; MTT; 72 h).
